In ChEMBL document CHEMBL4480426, “Novel multi-target directed ligands based on annelated xanthine scaffold with aromatic substituents acting on adenosine receptor and monoamine oxidase B. Synthesis, in vitro and in silico studies” (Bioorg Med Chem, 2019):

What was measured:
Brain = experiment: Antioxidant activity in rat brain homogenate assessed as inhibition of FeCl2/ascorbic acid-induced lipid peroxidation by measuring reduction in TBARS level at 1000 uM preincubated for 5 mins followed by FeCl2/ascorbic acid addition and measured after 30 mins relative to control; assay type: functional, tissue-based; parameters: scale not given: the % may be the effect or the level left
In short: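 Rat brain homogenate in 0.9% saline, 10 mg tissue/ml, preincubated 5 min at 37 °C with compound or vehicle. Peroxidation started with 0.5 mM FeCl2 plus 2 mM ascorbic acid (added-solution concentrations). After 30 min, stopped with 0.2% BHT. Thiobarbituric acid reagent added, heated 15 min in boiling water, TBARS extracted into n-butanol and read at 532 nm. Carvedilol as reference.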

[1] = target: Adenosine receptor A1 (Rattus norvegicus) (UniProt P25099); experiment: Displacement of [3H]CCPA from rat adenosine A1 receptor
Adenosine receptor A1 = target: T1, Adenosine receptor A1 (Rattus norvegicus, UniProt P25099); experiment: Displacement of [3H]CCPA from adenosine A1 receptor in rat brain cortical membranes; assay type: cell membranes
T1 sequence (P25099 whole entry): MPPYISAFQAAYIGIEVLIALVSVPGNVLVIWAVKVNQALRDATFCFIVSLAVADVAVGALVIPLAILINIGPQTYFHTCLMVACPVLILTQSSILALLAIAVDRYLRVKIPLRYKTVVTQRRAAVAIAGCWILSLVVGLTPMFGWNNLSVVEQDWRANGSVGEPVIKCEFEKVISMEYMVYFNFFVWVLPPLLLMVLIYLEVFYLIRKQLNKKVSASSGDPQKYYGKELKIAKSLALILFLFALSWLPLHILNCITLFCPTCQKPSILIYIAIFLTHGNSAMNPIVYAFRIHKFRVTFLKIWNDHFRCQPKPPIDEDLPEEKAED

Adenosine receptor A2a = Adenosine receptor A2a (Homo sapiens, UniProt P29274); experiment: Displacement of [3H]MSX2 from recombinant human adenosine A2a receptor expressed in HEK293 cells; assay type: cell-based
Adenosine receptor A2a, sequence (P29274 whole entry): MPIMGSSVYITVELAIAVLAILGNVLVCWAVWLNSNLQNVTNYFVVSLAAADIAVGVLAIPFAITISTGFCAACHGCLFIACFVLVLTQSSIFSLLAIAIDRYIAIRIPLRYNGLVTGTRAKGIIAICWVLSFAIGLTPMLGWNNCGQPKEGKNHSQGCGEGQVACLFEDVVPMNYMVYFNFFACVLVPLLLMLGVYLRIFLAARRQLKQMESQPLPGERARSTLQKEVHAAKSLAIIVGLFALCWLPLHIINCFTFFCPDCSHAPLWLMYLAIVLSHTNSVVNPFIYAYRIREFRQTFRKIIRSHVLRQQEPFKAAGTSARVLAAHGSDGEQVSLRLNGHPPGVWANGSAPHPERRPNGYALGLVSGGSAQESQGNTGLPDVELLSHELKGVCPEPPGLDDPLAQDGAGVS

Adenosine receptor A2b = target: T2, Adenosine receptor A2b (Homo sapiens, UniProt P29275); experiment: Displacement of [3H]PSB603 from recombinant human adenosine A2b receptor expressed in HEK293 cells; assay type: cell-based
T2 sequence (P29275 whole entry): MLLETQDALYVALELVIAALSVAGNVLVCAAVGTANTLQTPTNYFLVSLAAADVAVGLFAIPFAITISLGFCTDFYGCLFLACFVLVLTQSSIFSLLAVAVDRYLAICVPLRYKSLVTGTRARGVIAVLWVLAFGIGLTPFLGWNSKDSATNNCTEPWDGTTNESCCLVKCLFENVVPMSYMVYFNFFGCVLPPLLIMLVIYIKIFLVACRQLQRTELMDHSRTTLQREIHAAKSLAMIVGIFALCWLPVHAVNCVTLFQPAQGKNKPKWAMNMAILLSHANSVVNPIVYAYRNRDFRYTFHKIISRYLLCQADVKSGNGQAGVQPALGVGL

Adenosine receptor A3 = target: T3, Adenosine receptor A3 (Homo sapiens, UniProt P0DMS8); experiment: Displacement of [3H]PSB11 from recombinant human adenosine A3 receptor expressed in CHO cells; assay type: cell-based
T3 sequence (P0DMS8 whole entry): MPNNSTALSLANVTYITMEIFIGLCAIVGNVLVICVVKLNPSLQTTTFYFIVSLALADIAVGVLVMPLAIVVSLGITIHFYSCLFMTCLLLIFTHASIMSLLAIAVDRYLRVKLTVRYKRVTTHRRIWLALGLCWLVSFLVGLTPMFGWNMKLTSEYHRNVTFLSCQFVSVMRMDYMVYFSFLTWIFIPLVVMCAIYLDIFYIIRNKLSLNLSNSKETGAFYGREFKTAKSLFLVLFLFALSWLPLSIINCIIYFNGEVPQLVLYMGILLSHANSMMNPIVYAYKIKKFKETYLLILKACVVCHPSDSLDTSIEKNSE

[2] = target: T4, Amine oxidase [flavin-containing] A (Homo sapiens, UniProt P21397); experiment: Inhibition of recombinant human MAOA expressed in baculovirus infected BTI insect cells using p-tyramine as substrate preincubated for 30 mins followed by substrate addition and measured over 45 mins by horseradish peroxidase-Amplex Red-coupled fluorometric assay
T4 sequence (P21397 whole entry): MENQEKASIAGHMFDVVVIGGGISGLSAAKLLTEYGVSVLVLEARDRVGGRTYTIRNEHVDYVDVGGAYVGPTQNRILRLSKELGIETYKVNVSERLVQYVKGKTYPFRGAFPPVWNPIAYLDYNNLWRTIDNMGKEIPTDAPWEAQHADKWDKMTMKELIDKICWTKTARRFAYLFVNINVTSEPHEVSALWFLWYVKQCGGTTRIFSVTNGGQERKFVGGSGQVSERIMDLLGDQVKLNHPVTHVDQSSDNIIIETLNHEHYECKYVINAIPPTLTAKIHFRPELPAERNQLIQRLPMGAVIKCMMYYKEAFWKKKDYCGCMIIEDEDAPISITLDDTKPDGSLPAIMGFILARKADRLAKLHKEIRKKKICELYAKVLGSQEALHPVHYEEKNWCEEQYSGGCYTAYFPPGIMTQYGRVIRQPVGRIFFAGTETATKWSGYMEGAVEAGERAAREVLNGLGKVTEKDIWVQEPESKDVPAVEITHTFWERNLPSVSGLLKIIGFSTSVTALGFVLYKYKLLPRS
In short: (§1)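 Human recombinant MAO-A or MAO-B enzyme. Activity detected fluorometrically with the Amplex Red monoamine oxidase assay.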

[3] = target: T5, Amine oxidase [flavin-containing] B (Homo sapiens, UniProt P27338); experiment: Inhibition of recombinant human MAOB expressed in baculovirus infected BTI insect cells using p-tyramine as substrate preincubated for 30 mins followed by substrate addition and measured over 45 mins by horseradish peroxidase-Amplex Red-coupled fluorometric assay; in short: as §1
T5 sequence (P27338 whole entry): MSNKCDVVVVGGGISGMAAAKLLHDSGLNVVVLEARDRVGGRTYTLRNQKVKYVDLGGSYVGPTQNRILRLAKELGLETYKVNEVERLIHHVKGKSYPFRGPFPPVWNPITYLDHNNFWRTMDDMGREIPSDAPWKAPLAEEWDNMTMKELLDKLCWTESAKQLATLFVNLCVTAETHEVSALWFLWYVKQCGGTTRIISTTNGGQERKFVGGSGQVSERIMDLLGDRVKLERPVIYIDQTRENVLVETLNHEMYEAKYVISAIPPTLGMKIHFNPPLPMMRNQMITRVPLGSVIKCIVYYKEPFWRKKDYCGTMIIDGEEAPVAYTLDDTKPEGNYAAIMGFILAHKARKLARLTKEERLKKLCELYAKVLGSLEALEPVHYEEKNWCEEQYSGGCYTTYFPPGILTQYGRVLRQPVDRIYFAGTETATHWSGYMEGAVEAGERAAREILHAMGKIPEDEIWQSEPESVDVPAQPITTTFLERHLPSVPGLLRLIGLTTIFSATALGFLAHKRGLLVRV

[4] = target: T4, Amine oxidase [flavin-containing] A; experiment: Inhibition of recombinant human MAOA expressed in baculovirus infected BTI insect cells at 1 to 100 uM using p-tyramine as substrate preincubated for 30 mins followed by substrate addition and measured over 45 mins by horseradish peroxidase-Amplex Red-coupled fluorometric assay relative to control; conditions: 0.75 h; in short: as §1
HepG2 = experiment: Hepatotoxicity against human HepG2 cells assessed as reduction in cell viability at 100 uM measured after 72 hrs by CellTiter96 Aqueous non-radioactive cell proliferation assay; assay type: toxicity, cell-based; conditions: hepg2, 72 h
In short: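 HepG2 cells seeded at 1.5×10^4 cells/well in MEM with 4.5 g/L glucose and 10% FBS, grown 24 h at 37 °C, 5% CO2. Compounds diluted in the same medium and applied for 72 h. CellTiter 96 AQueous reagent then added for 2 h, absorbance read at 490 nm. One-way ANOVA with Bonferroni post test.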

[5] = Antioxidant activity assessed as increase in total ferric ion reducing activity at 1000 uM using FeCl3.6H2O and TPTZ incubated for 10 mins under dark condition by FRAP assay relative to control; assay type: functional; parameters: scale not given: the % may be the effect or the level left
In short: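 FRAP reagent made by mixing 10 parts 300 mM acetate buffer pH 3.6, 1 part 10 mM TPTZ in 40 mM HCl and 1 part 20 mM FeCl3·6H2O. Reagent mixed with compound solution, 10 min at room temperature in the dark. Ferrous-TPTZ complex read at 593 nm. Result is absorbance increase versus solvent sample. FeSO4·7H2O standard curve, 37.5–1200 μM.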

Compound	Activity (Brain) [%]	Ki [1] [nM]	Ki (Adenosine receptor A1) [nM]	Ki (Adenosine receptor A2a) [nM]	Ki (Adenosine receptor A2b) [nM]	Ki (Adenosine receptor A3) [nM]	IC50 [2] [nM]	IC50 [3] [nM]	inhibition (INH) [4] [%]	Activity (HepG2)	Activity [5] [%]
COc1ccccc1OCCNCC(O)COc1cccc2[nH]c3ccccc3c12 (stereo not given)	44.8										
Cn1c(=O)c2c(nc3n2CCCN3Cc2cccc(Cl)c2)n(C)c1=O		802 to 1120									
Cn1c(=O)c2c(nc3n2CCCN3Cc2ccccc2Br)n(C)c1=O	29.5		2320	1610	> 1000	> 1000	> 1000	150	1	Toxic	3.4
Cn1c(=O)c2c(nc3n2CCCN3Cc2c(F)cccc2Cl)n(C)c1=O			1550	189	> 1000	> 1000	> 100000	570	10	Toxic	
